An excerpt weighted towards active compounds, which were near 2.3% of everything screened.
CHT PAM: CHT positive allosteric modulators, primary screen, cell-based, membrane potential dye, choline EC20; CHT-expressing cells; stronger effect = higher value; LV-AA mutant CHT in HEK293 cells; B-score at 10 µM; High affinity choline transporter 1 (Homo sapiens), Q9GZV3; 310,000 compounds, 0.49% hits;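 active means initial fluorescence not abnormally high and integrated response B-score, plate-corrected, over 3 SD above library mean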
T cell modulator: modulators of CD8 T cell-vesicle binding, primary screen, mouse 2C CD8+ T cells, flow cytometry; 2C CD8+ T cell-vesicle binding; stronger effect = lower value; response (vesicle binding), % at 7 µM; 330,000 compounds, 0.068% hits; AID 2052, 2009;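 active means response, share of CD8 T cells binding vesicles, and their 90th percentile fluorescence all below set limits, cut at about 80% in these data, passing the limit was not always enough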;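 further: values below 100% mean blocked vesicle binding to the CD8+ T cells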
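Material: 2C TCR transgenic mouse naive CD8+ T cells, MACS-purified. Also added: QL9-charged Drosophila Ld/ICAM-1/B7-1 vesicles. Timing: binding 1.5 h at 37 °C. Measured by: high-throughput flow cytometry with anti-B7-1 and anti-CD8 staining. Read-out: percent CD8+ FL2 mean versus row control. Controls: Unloaded micro-vesicles (low), QL9 vesicles with 0.7% DMSO (high).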
Pemphigus Ab inh: inhibitors of pemphigus antibody binding to DSG3, primary screen, biochemical, bead-based, flow cytometry, scFv-GFP | Desmoglein-3 (Homo sapiens), P32926 | DSG3-coupled beads, scFv-anti-DSG3-GFP binding; stronger effect = lower value | binding (percent of control), % at 10 µM | 310,000 compounds, 0.48% hits | AID 588358, 2011;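 active means binding more than 3 SD below its plate's average and above zero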
Target sequence (P32926 whole entry, looked up): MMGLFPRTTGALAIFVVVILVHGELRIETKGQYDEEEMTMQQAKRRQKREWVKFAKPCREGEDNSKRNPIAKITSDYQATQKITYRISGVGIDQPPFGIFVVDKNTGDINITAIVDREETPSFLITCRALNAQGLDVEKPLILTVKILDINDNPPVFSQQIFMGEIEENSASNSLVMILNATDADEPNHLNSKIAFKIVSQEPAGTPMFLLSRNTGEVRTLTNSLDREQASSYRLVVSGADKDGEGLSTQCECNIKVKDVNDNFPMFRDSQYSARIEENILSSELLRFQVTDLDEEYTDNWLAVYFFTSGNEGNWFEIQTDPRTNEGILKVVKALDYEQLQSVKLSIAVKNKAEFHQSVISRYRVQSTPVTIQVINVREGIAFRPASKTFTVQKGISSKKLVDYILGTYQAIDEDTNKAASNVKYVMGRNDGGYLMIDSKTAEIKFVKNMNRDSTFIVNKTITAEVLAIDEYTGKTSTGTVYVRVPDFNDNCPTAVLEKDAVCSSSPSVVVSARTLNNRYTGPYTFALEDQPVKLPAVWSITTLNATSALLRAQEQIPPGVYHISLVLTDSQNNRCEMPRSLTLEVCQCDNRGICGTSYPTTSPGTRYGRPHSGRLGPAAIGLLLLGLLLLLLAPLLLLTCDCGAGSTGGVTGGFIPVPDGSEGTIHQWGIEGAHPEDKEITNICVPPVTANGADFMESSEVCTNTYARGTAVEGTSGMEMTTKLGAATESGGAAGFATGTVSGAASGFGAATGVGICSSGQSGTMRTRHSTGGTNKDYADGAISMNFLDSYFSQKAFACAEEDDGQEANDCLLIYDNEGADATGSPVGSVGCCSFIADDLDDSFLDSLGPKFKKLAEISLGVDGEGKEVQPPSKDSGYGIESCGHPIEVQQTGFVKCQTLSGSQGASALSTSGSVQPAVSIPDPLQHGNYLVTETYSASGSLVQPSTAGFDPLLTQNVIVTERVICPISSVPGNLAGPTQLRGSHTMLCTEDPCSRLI
p-CIP stab down: p/CIP-EGFP fusion destabilizers, primary screen, fluorescence, F442A cells. Q05BA5. 16 h. decrease of EGFP signal, % at 10 µM. 290,000 compounds, 0.01% hits;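 active means EGFP signal decrease of at least 30% at 10 µM or well 3 SD below plate mean, unless failing retest; inactive means the rest, including hits failing retest or dose response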
GPR7 antag: GPR7 receptor antagonists, primary screen, cell-based, fluorescence, single concentration | 290,000 compounds, 1.1% hits | GPR7-expressing cells, fluorescence antagonist assay | inhibition, % at 4.4 µM | Neuropeptides B/W receptor type 1 (Homo sapiens), P48145; in the data active means inhibition above about 16%, passing the limit was not always enough;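 further: cells stimulated with the agonist NPW; 0% = agonist with vehicle and 100% = vehicle without agonist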
CHT block: inhibitors of human choline transporter CHT; High affinity choline transporter 1 (Homo sapiens), Q9GZV3; CHT-expressing cells, membrane potential dye, choline response; stronger effect = lower value; B-score at 10 µM; 310,000 compounds, 0.86% hits; AID 488975, 2010;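 active means B-score over 3 SD under the library average, and starting fluorescence ratio not unusually high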;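 further: choline stimulus applied at its EC90 after an EC20 pre-addition; B-score computed on integrated fluorescence ratio after choline addition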
Active calls of the source: *; i = inactive; nt = not tested or not shown.

SMILES	CHT PAM	T cell modulator	Pemphigus Ab inh	p-CIP stab down	GPR7 antag	CHT block
O=c1[nH]c(=S)[nH]c(O)c1/C=C1/C=c2ccccc2=N1	i	142.0	82.8*	-0.4	-7.4	i
CCOC(=O)NC1CCc2cc(OC)c(OC)c(OC)c2-c2ccc(OC)c(=O)cc21 (stereo not drawn)	nt	nt	86.1	nt	nt	nt
Cc1nc2cc(C(F)(F)F)ccc2n1C1CCN(Cc2nnnn2CCc2ccccc2)CC1	i	216.3	108.1	-2.0	20.2*	i
CN[C@@H]1C[C@@H](c2ccc(Cl)c(Cl)c2)c2ccccc21	i	442.3	nt	-3.7	46.8*	i
O=C1CCC[C@@H]2C[C@@]3(C[C@@H]4CCN1[C@H]24)Nc1cc(Cl)ccc1NC3=NCc1ccccc1	nt	nt	110.0	nt	nt	nt
COc1cc(C=NNC(=S)Nc2ccc(S(=O)(=O)N3CCCCC3)cc2)cc(OC)c1OC	nt	nt	99.7	nt	nt	nt
COc1cc2c(c(OC)c1OC)-c1ccc(OC)c(=O)cc1C(N)CC2 (stereo not drawn)	nt	nt	93.0	nt	nt	nt
O=C(O)COc1ccc(Cl)cc1Cl	i	846.0	99.6	nt	nt	i
O=C1C=CC(=O)C2C1C1(Cl)C(Cl)=C(Cl)C2(Cl)C1(Cl)Cl (stereo not drawn)	nt	nt	109.6	nt	nt	nt
COc1ccc(CN2C(=O)NC(=O)/C(=C\c3ccco3)C2=O)cc1	i	476.3	67.2*	-12.3	-11.1	i
CC(=O)OC(C)(C)/C=C/C(=O)[C@](C)(O)[C@H]1[C@H](O)C[C@@]2(C)[C@@H]3CC=C4[C@H](C[C@H](O)C(=O)C4(C)C)[C@]3(C)C(=O)C[C@]12C	nt	nt	94.9	7.4	-3.8	nt
O=C1NC(=S)NC(=O)C1=Cc1cccn1-c1ccc(O)cc1	nt	nt	66.4*	-4.4	-7.6	nt
O=C(O)c1cccc(N=Nc2c(O)[nH]c(=O)[nH]c2=O)c1	i	46.8*	99.2	-7.3	-2.6	i
CCC(C)C1NC(=O)C(NC(=O)C(CC(C)C)N(C)C(=O)C2CCCN2C(=O)C(C)O)C(C)OC(=O)C(Cc2ccc(OC)cc2)N(C)C(=O)C2CCCN2C(=O)C(CC(C)C)NC(=O)[C@H](C)C(=O)[C@H](C(C)C)OC(=O)CC1O (stereo partly drawn)	nt	nt	70.8	nt	nt	nt
O=C(CCCN1CCC2(CC1)C(=O)NCN2c1ccccc1)c1ccc(F)cc1	i	354.9	99.1	-13.0	101.8*	i
O=C(c1ccccc1)c1ccc(N=Nc2c(O)[nH]c(=O)[nH]c2=O)cc1	i	159.6	69.5*	-5.6	-6.2	i
O=C(O)c1cc[c]([Hg][Cl])cc1	i	496.4	72.9	nt	nt	-6.1*
CC(=O)OC(C)(C)/C=C/C(=O)C(C)(O)C1[C@H](O)C[C@@]2(C)C3CC=C4C(CC[C@@H](O)C4(C)C)[C@]3(CO)C(=O)C[C@]12C (stereo partly drawn)	8.67*	112.2	119.3	-6.2	4.8	i
COc1cc2c(cc1OC)-c1c(OC)c(OC)cc3c1C(C2)N(C)CC3 (stereo not drawn)	8.4*	365.0	99.3	-14.6	-7.9	i
O=C(O)c1cccc2c1NC(C(=O)O)C1CC(Sc3ccccc3[N+](=O)[O-])C(Cl)C21 (stereo not drawn)	i	579.4	73.2*	-10.8	-6.0	i
COc1cccc(CC(=O)N2CCN(Cc3cccc(Cl)c3)CC2)c1	i	173.9	-53.0*	-8.2	18.6	i
COc1cc2c(c(OC)c1OC)-c1ccc(SC)c(=O)cc1C(NC(C)=O)CC2 (stereo not drawn)	nt	nt	83.1	nt	nt	nt
O=C(c1ccc(F)cc1)C(Cc1ccccc1)N1CCCCC1 (stereo not drawn)	i	266.1	96.0	-3.8	0.2	i
N=C1c2ccccc2CN1c1ncccn1	7.89*	316.5	110.2	4.3	-10.7	i
COCCCN1Cc2ccccc2C1=N	i	225.3	82.3	4.7	-14.5	i
COc1ccc(CN2C(=O)C(CC(=O)NCc3ccco3)CC(C(=O)N(C)C)=C2C)cc1 (stereo not drawn)	nt	nt	106.2	nt	nt	nt
